Published values from different studies.
Protocols differ between the studies behind these lines.
Target: Serine/threonine-protein kinase tousled-like 2 (TLK2, Homo sapiens, UniProt Q86UE8)

| Compound | observed | action | method | concentration | quantity | value |
| --- | --- | --- | --- | --- | --- | --- |
| COc1ccc2cc(OCC3(C(=O)O)CN(C(=O)c4ccc(F)cc4)C3)ccc2c1 | cell-free assay |  | competition with immobilised ligand | 1 µM | remaining binding | 100% |
| CC(C)(C)c1nc2c(s1)c1nc(N)ncc1c1ccc(NS(=O)(=O)c3c(F)cccc3F)c(F)c12 | enzyme activity | inhibitor | radiometric | 1 µM | remaining activity | 109% |
| O=C(Nc1cnc(Oc2ccc(F)cc2)nc1)N1CCc2ncccc2[C@@H]1c1ccc(F)cc1 | cell-free assay |  | competition with immobilised ligand | 1 µM | remaining binding | 89% |
| c1ccc(CNc2nc(N3CCOc4ccccc43)nc3c2CCCC3)cc1 | target engagement in cells | inhibitor | chemoproteomics | 20 mM | inhibition | -6.8% |
| CNC(=O)c1cc(Oc2ccc(NC(=O)Nc3ccc(Cl)c(C(F)(F)F)c3)cc2)ccn1 | enzyme activity | inhibitor |  | 10 µM | inhibition | -1% |
| O=C(Nc1cnn(-c2csc(C(=O)NC3COC3)c2)c1)Nc1c(F)cccc1Cl | enzyme activity | inhibitor |  | 5 µM | remaining activity | 109% |
| CCCCN(CCCC)C(=O)CN1C[C@@H](c2cc(OC)c3c(c2)OCO3)[C@H](C(=O)O)[C@H]1CC(C)(C)CCC | cell-free assay |  | competition with immobilised ligand | 1 µM | remaining binding | 100% |
| Cc1ccc(C(=O)Nc2ccc(CN3CCN(C)CC3)c(C(F)(F)F)c2)cc1C#Cc1cnc2cccnn12 | enzyme activity | inhibitor |  | 23.5 nM | remaining activity | 100% |
| CCC(=O)N[C@@H]1CC[C@H](C(=O)N(C)c2ccc(-c3nc4ccccc4o3)cc2)C1 | cell-free assay |  | competition with immobilised ligand | 1 µM | remaining binding | 100% |
| Cc1sc(C(=O)NC2COC2)cc1-n1cc(NC(=O)Nc2c(F)cccc2Cl)cn1 | enzyme activity | inhibitor |  | 10 µM | remaining activity | 97.2% |
| CN(C)c1ncnc(-c2ccc3nc(Nc4cc(CN5CCN(C(=O)CC(F)(F)F)CC5)ccn4)[nH]c3c2)c1Cl | cell-free assay |  | competition with immobilised ligand | 1 µM | remaining binding | 100% |
| CCN(CC)c1ccc(C2=NNC(=O)CC2C)cc1[N+](=O)[O-] (centres unmarked) | enzyme activity | inhibitor |  | 10 µM | remaining activity | 82% |
| O=C1NC(=O)c2cc(Nc3ccc(F)cc3)c(Nc3ccc(F)cc3)cc21 | cell-free assay |  |  | 0.5 µM | remaining signal | 93.5% |
| Cc1ccc(NC(=O)c2ccc(C)c(C(F)(F)F)c2)cc1C#Cc1nn(C2CCC(O)CC2)c2ncnc(N)c12 (centres unmarked) | cell-free assay |  |  | 10 µM | remaining signal | 93% |
| O=C1Nc2ccc(Cl)cc2C1=Cc1cc(Cl)c(O)c(Cl)c1 | cell-free assay |  |  | 0.5 µM | remaining signal | 105% |
| Cc1ccc(C(=O)NCc2ccsc2)cc1C#Cc1cn(C(C)C)c2ncnc(N)c12 | enzyme activity | inhibitor |  | 1 µM | activity vs control | 97% |
| Cc1ccc(Nc2nccc(N(C)c3ccc4c(C)n(C)nc4c3)n2)cc1S(N)(=O)=O | cell-free assay | inhibitor |  | 0.5 µM | remaining signal | 85.6% |
| O=C1NC(c2ccccn2)Sc2ccccc21 (centres unmarked) | cell-free assay |  | competition with immobilised ligand | 1 µM | remaining binding | 96% |
| CN1CC(Oc2cnc(C#N)cc2-c2ccn3nc(NC(=O)C4CC4)cc3c2)C1 | enzyme activity | inhibitor |  | 1 µM | inhibition | 1% |
| COc1cc2c(N3CCN(C(=O)Nc4ccc(OC(C)C)cc4)CC3)ncnc2cc1OCCCN1CCCCC1 | cell-free assay |  |  | 0.5 µM | remaining signal | 96.2% |
